# Laboratory results from ChEMBL document CHEMBL3098013, “Novel pyrazole integrated 1,3,4-oxadiazoles: synthesis, characterization and antimicrobial evaluation” (2014).
# Tests used:
# Assay type in all cases: functional
# [1] = system: Fusarium oxysporum; experiment: Antimicrobial activity against Fusarium oxysporum MTCC 284 at 50 ug/ml after 48 hrs by disc diffusion method; conditions: MTCC 284, 48 h, read-out: DIZ
# Method in brief: (§1)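 Agar diffusion read-out is the diameter of the inhibition zone in mm. Each test was run in six replicates and reported as mean ± standard deviation, taken from at least three determinations.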
# [2] = system: Staphylococcus aureus; experiment: Antimicrobial activity against Staphylococcus aureus MTCC 96 at 100 ug/ml after 24 hrs by disc diffusion method; conditions: MTCC 96, 24 h, read-out: DIZ; method in brief: as §1
# [3] = system: Fusarium oxysporum; experiment: Antimicrobial activity against Fusarium oxysporum MTCC 284 after 48 hrs by microdilution method; conditions: MTCC 284, 48 h
# Method in brief: (§2)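 The minimal inhibitory concentration was determined by dilution, alongside minimal bactericidal concentration for bacterial strains and minimal fungicidal concentration for fungal strains. Tests were run in six replicates, and the value is the mean of at least three determinations.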
# [4] = system: Bacillus cereus; experiment: Antimicrobial activity against Bacillus cereus MTCC 8372 at 50 ug/ml after 24 hrs by disc diffusion method; conditions: MTCC 8372, 24 h, read-out: DIZ; method in brief: as §1
# [5] = system: Fusarium verticillioides; experiment: Antimicrobial activity against Fusarium moniliforme MTCC 156 after 48 hrs by microdilution method; conditions: MTCC 156, 48 h; method in brief: as §2
# [6] = system: Klebsiella pneumoniae; experiment: Antimicrobial activity against Klebsiella pneumoniae MTCC 3384 after 24 hrs by microdilution method; conditions: MTCC 3384, 24 h; method in brief: as §2
# [7] = system: Escherichia coli; experiment: Antimicrobial activity against Escherichia coli MTCC 724 after 24 hrs by microdilution method; conditions: MTCC 724, 24 h; method in brief: as §2
# [8] = system: Aspergillus flavus; experiment: Antimicrobial activity against Aspergillus flavus MTCC 873 at 50 ug/ml after 48 hrs by disc diffusion method; conditions: MTCC 873, 48 h, read-out: DIZ; method in brief: as §1
# [9] = system: Aspergillus flavus; experiment: Antimicrobial activity against Aspergillus flavus MTCC 873 at 100 ug/ml after 48 hrs by disc diffusion method; conditions: MTCC 873, 48 h, read-out: DIZ; method in brief: as §1
# [10] = system: Aspergillus niger; experiment: Antimicrobial activity against Aspergillus niger MTCC 281 at 50 ug/ml after 48 hrs by disc diffusion method; conditions: MTCC 281, 48 h, read-out: DIZ; method in brief: as §1
# [11] = system: Fusarium verticillioides; experiment: Antimicrobial activity against Fusarium moniliforme MTCC 156 at 100 ug/ml after 48 hrs by disc diffusion method; conditions: MTCC 156, 48 h, read-out: DIZ; method in brief: as §1
# [12] = system: Staphylococcus aureus; experiment: Antimicrobial activity against Staphylococcus aureus MTCC 96 after 24 hrs by microdilution method; conditions: MTCC 96, 24 h; method in brief: as §2
# [13] = system: Fusarium oxysporum; experiment: Antimicrobial activity against Fusarium oxysporum MTCC 284 at 100 ug/ml after 48 hrs by disc diffusion method; conditions: MTCC 284, 48 h, read-out: DIZ; method in brief: as §1
# [14] = system: Fusarium verticillioides; experiment: Antimicrobial activity against Fusarium moniliforme MTCC 156 at 50 ug/ml after 48 hrs by disc diffusion method; conditions: MTCC 156, 48 h, read-out: DIZ; method in brief: as §1
# [15] = system: Bacillus cereus; experiment: Antimicrobial activity against Bacillus cereus MTCC 8372 after 24 hrs by microdilution method; conditions: MTCC 8372, 24 h; method in brief: as §2
# [16] = system: Aspergillus niger; experiment: Antimicrobial activity against Aspergillus niger MTCC 281 at 100 ug/ml after 48 hrs by disc diffusion method; conditions: MTCC 281, 48 h, read-out: DIZ; method in brief: as §1
# [17] = system: Bacillus cereus; experiment: Antimicrobial activity against Bacillus cereus MTCC 8372 at 100 ug/ml after 24 hrs by disc diffusion method; conditions: MTCC 8372, 24 h, read-out: DIZ; method in brief: as §1
# [18] = system: Staphylococcus aureus; experiment: Antimicrobial activity against Staphylococcus aureus MTCC 96 at 50 ug/ml after 24 hrs by disc diffusion method; conditions: MTCC 96, 24 h, read-out: DIZ; method in brief: as §1
# [19] = system: Escherichia coli; experiment: Antimicrobial activity against Escherichia coli MTCC 724 at 50 ug/ml after 24 hrs by disc diffusion method; conditions: MTCC 724, 24 h, read-out: DIZ; method in brief: as §1
# [20] = system: Aspergillus niger; experiment: Antimicrobial activity against Aspergillus niger MTCC 281 after 48 hrs by microdilution method; conditions: MTCC 281, 48 h; method in brief: as §2
# [21] = system: Escherichia coli; experiment: Antimicrobial activity against Escherichia coli MTCC 724 at 100 ug/ml after 24 hrs by disc diffusion method; conditions: MTCC 724, 24 h, read-out: DIZ; method in brief: as §1
# [22] = system: Klebsiella pneumoniae; experiment: Antimicrobial activity against Klebsiella pneumoniae MTCC 3384 at 100 ug/ml after 24 hrs by disc diffusion method; conditions: MTCC 3384, 24 h, read-out: DIZ; method in brief: as §1
# [23] = system: Klebsiella pneumoniae; experiment: Antimicrobial activity against Klebsiella pneumoniae MTCC 3384 at 50 ug/ml after 24 hrs by disc diffusion method; conditions: MTCC 3384, 24 h, read-out: DIZ; method in brief: as §1
# [24] = system: Aspergillus flavus; experiment: Antimicrobial activity against Aspergillus flavus MTCC 873 after 48 hrs by microdilution method; conditions: MTCC 873, 48 h; method in brief: as §2
MIC [3],MIC [5],MIC [6],MIC [7],MIC [12],Structure (SMILES),zone of inhibition at 50 µg/mL [1],zone of inhibition at 100 µg/mL [2],MFC [3],zone of inhibition at 50 µg/mL [4],MFC [5],MBC [6],MBC [7],zone of inhibition at 50 µg/mL [8],zone of inhibition at 100 µg/mL [9],zone of inhibition at 50 µg/mL [10],zone of inhibition at 100 µg/mL [11],MBC [12],zone of inhibition at 100 µg/mL [13],zone of inhibition at 50 µg/mL [14],MBC [15],also measured
40 µg/mL,55 µg/mL,25 µg/mL,25 µg/mL,20 µg/mL,COc1cc(-c2nn(-c3ccccc3)c(C)c2-c2nnc(-c3ccccc3)o2)cc(OC)c1OC,8 mm,26 mm,290 µg/mL,11 mm,300 µg/mL,175 µg/mL,170 µg/mL,6 mm,12 mm,10 mm,10 mm,155 µg/mL,10 mm,5 mm,160 µg/mL,MIC [15]: 20 µg/mL; zone of inhibition at 100 µg/mL [16]: 20 mm; zone of inhibition at 100 µg/mL [17]: 22 mm; zone of inhibition at 50 µg/mL [18]: 10 mm; zone of inhibition at 50 µg/mL [19]: 12 mm; MFC [20]: 220 µg/mL; MIC [20]: 30 µg/mL; zone of inhibition at 100 µg/mL [21]: 17 mm; zone of inhibition at 100 µg/mL [22]: 10 mm; zone of inhibition at 50 µg/mL [23]: 6 mm; MFC [24]: 275 µg/mL; MIC [24]: 45 µg/mL
25 µg/mL,55 µg/mL,35 µg/mL,35 µg/mL,40 µg/mL,COc1ccc(-c2nn(-c3ccccc3)c(C)c2-c2nnc(-c3ccccc3)o2)cc1OC,15 mm,13 mm,220 µg/mL,8 mm,290 µg/mL,250 µg/mL,220 µg/mL,5 mm,8 mm,3 mm,8 mm,235 µg/mL,24 mm,6 mm,230 µg/mL,MIC [15]: 35 µg/mL; zone of inhibition at 100 µg/mL [16]: 11 mm; zone of inhibition at 100 µg/mL [17]: 16 mm; zone of inhibition at 50 µg/mL [18]: 6 mm; zone of inhibition at 50 µg/mL [19]: 14 mm; MFC [20]: 275 µg/mL; MIC [20]: 40 µg/mL; zone of inhibition at 100 µg/mL [21]: 20 mm; zone of inhibition at 100 µg/mL [22]: 9 mm; zone of inhibition at 50 µg/mL [23]: 6 mm; MFC [24]: 275 µg/mL; MIC [24]: 45 µg/mL
55 µg/mL,45 µg/mL,30 µg/mL,35 µg/mL,40 µg/mL,Cc1c(C(=O)O)c(-c2ccccc2)nn1-c1ccccc1,3 mm,8 mm,295 µg/mL,4 mm,270 µg/mL,240 µg/mL,280 µg/mL,5 mm,8 mm,4 mm,5 mm,250 µg/mL,5 mm,6 mm,250 µg/mL,MIC [15]: 30 µg/mL; zone of inhibition at 100 µg/mL [16]: 6 mm; zone of inhibition at 100 µg/mL [17]: 8 mm; zone of inhibition at 50 µg/mL [18]: 2 mm; zone of inhibition at 50 µg/mL [19]: 3 mm; MFC [20]: 280 µg/mL; MIC [20]: 50 µg/mL; zone of inhibition at 100 µg/mL [21]: 8 mm; zone of inhibition at 100 µg/mL [22]: 6 mm; zone of inhibition at 50 µg/mL [23]: 4 mm; MFC [24]: 300 µg/mL; MIC [24]: 55 µg/mL
30 µg/mL,40 µg/mL,50 µg/mL,40 µg/mL,50 µg/mL,Cc1c(-c2nnc(-c3ccccc3)o2)c(-c2ccc(Cl)cc2)nn1-c1ccccc1,14 mm,10 mm,215 µg/mL,6 mm,270 µg/mL,250 µg/mL,250 µg/mL,6 mm,10 mm,8 mm,8 mm,250 µg/mL,22 mm,5 mm,240 µg/mL,MIC [15]: 40 µg/mL; zone of inhibition at 100 µg/mL [16]: 10 mm; zone of inhibition at 100 µg/mL [17]: 10 mm; zone of inhibition at 50 µg/mL [18]: 5 mm; zone of inhibition at 50 µg/mL [19]: 11 mm; MFC [20]: 275 µg/mL; MIC [20]: 50 µg/mL; zone of inhibition at 100 µg/mL [21]: 18 mm; zone of inhibition at 100 µg/mL [22]: 9 mm; zone of inhibition at 50 µg/mL [23]: 5 mm; MFC [24]: 275 µg/mL; MIC [24]: 50 µg/mL
40 µg/mL,45 µg/mL,25 µg/mL,25 µg/mL,20 µg/mL,Cc1c(-c2nnc(-c3ccccc3)o2)c(-c2ccc([N+](=O)[O-])cc2)nn1-c1ccccc1,8 mm,18 mm,280 µg/mL,14 mm,275 µg/mL,180 µg/mL,190 µg/mL,6 mm,14 mm,8 mm,14 mm,150 µg/mL,10 mm,5 mm,150 µg/mL,MIC [15]: 20 µg/mL; zone of inhibition at 100 µg/mL [16]: 12 mm; zone of inhibition at 100 µg/mL [17]: 20 mm; zone of inhibition at 50 µg/mL [18]: 10 mm; zone of inhibition at 50 µg/mL [19]: 9 mm; MFC [20]: 290 µg/mL; MIC [20]: 40 µg/mL; zone of inhibition at 100 µg/mL [21]: 18 mm; zone of inhibition at 100 µg/mL [22]: 12 mm; zone of inhibition at 50 µg/mL [23]: 9 mm; MFC [24]: 290 µg/mL; MIC [24]: 50 µg/mL
40 µg/mL,55 µg/mL,20 µg/mL,20 µg/mL,40 µg/mL,COc1cc(-c2nnc(-c3c(-c4ccccc4)nn(-c4ccccc4)c3C)o2)cc(OC)c1OC,8 mm,12 mm,275 µg/mL,4 mm,300 µg/mL,160 µg/mL,150 µg/mL,4 mm,13 mm,5 mm,10 mm,250 µg/mL,10 mm,7 mm,230 µg/mL,MIC [15]: 35 µg/mL; zone of inhibition at 100 µg/mL [16]: 12 mm; zone of inhibition at 100 µg/mL [17]: 13 mm; zone of inhibition at 50 µg/mL [18]: 5 mm; zone of inhibition at 50 µg/mL [19]: 20 mm; MFC [20]: 275 µg/mL; MIC [20]: 40 µg/mL; zone of inhibition at 100 µg/mL [21]: 32 mm; zone of inhibition at 100 µg/mL [22]: 20 mm; zone of inhibition at 50 µg/mL [23]: 10 mm; MFC [24]: 275 µg/mL; MIC [24]: 45 µg/mL
40 µg/mL,50 µg/mL,25 µg/mL,25 µg/mL,25 µg/mL,Cc1c(-c2nnc(-c3ccc([N+](=O)[O-])cc3)o2)c(-c2ccccc2)nn1-c1ccccc1,6 mm,10 mm,275 µg/mL,6 mm,290 µg/mL,185 µg/mL,180 µg/mL,3 mm,12 mm,2 mm,8 mm,190 µg/mL,8 mm,6 mm,200 µg/mL,MIC [15]: 25 µg/mL; zone of inhibition at 100 µg/mL [16]: 11 mm; zone of inhibition at 100 µg/mL [17]: 14 mm; zone of inhibition at 50 µg/mL [18]: 5 mm; zone of inhibition at 50 µg/mL [19]: 11 mm; MFC [20]: 280 µg/mL; MIC [20]: 45 µg/mL; zone of inhibition at 100 µg/mL [21]: 20 mm; zone of inhibition at 100 µg/mL [22]: 10 mm; zone of inhibition at 50 µg/mL [23]: 7 mm; MFC [24]: 290 µg/mL; MIC [24]: 55 µg/mL
